Measured values collected from several papers.
Protocols differ between the studies behind these lines.
Target: Serine/threonine-protein kinase PLK3 (PLK3, Homo sapiens, UniProt Q9H4B4)

O=C(c1ccc(Nc2ncc(Cl)c(-c3ccc(Cl)s3)n2)cc1)N1CCC(N2CCCC2)CC1 — remaining binding (binding; competition with immobilised ligand; 1 µM): 31%
CCOCCn1cc(C(=O)Nc2ccc(-n3nc(-c4cccnc4)cc3C(F)(F)F)cn2)ccc1=O — remaining binding (cell-free assay; competition with immobilised ligand; 1 µM): 84%
CN(C)c1nccc(-c2cnc3ncccn23)n1 — remaining binding (binding; 1 µM): 66%
O=C(NCC1CCOCC1)c1n[nH]cc1NC(=O)c1c(F)cccc1F — remaining binding (binding; competition with immobilised ligand; 1 µM): 89%
N[C@@H]1CCN(c2nccc(-c3cnn4ncccc34)n2)C1 — remaining binding (binding; 1 µM): 100%
C[C@@H]1CN(c2cc(-c3n[nH]c4ccc(OC5(C)CC5)cc34)ncn2)C[C@H](C)O1 — remaining binding (cell-free assay; competition with immobilised ligand; 0.1 µM): 84%
CN(C)c1nccc(-c2cnn3ncccc23)n1 — remaining binding (binding; 1 µM): 83%
O=C(Nc1cccnn1)N1CC(C/C=C/c2cncc(Oc3ccc(C(F)(F)F)cn3)n2)C1 — remaining binding (cell-free assay; competition with immobilised ligand; 1 µM): 80%
c1cncc(-c2cccc(Nc3nccc(NC4CCCCC4)n3)c2)c1 — remaining binding (binding; competition with immobilised ligand; 10 µM): 78%
CN(c1nccc(-c2cnn3ncccc23)n1)C1CC1 — remaining binding (binding; 1 µM): 86%
N#Cc1ccccc1CSc1nnc2c(n1)[nH]c1ccccc12 — remaining binding (binding; competition with immobilised ligand; 10 µM): 100%
C[C@H](c1ccc(F)cc1)N(Cc1cccc(C(=O)O)c1)C(=O)c1cnc2ccccc2c1 — remaining binding (cell-free assay; competition with immobilised ligand; 1 µM): 100%
COc1ncc2cc3ccccc3nc2c1C#N — remaining binding (cell-free assay; competition with immobilised ligand; 5 µM): 69%
C[C@H](c1ccnc(Nc2nc3ccc(-c4cc(N(C)C)ncn4)cc3[nH]2)c1)N1CCN(C(=O)CC(F)(F)F)CC1 — remaining binding (cell-free assay; competition with immobilised ligand; 0.1 µM): 100%
O=C(c1ccc(Nc2nccc(-c3cc4ccccc4s3)n2)cc1)N1CCC(N2CCCC2)CC1 — remaining binding (binding; competition with immobilised ligand; 1 µM): 81%
C[C@@H]1CN(c2ccc3ncc(-c4ccc5[nH]nc(C6CC6)c5c4)n3n2)C[C@H](C)O1 — remaining binding (binding; competition with immobilised ligand; 50 nM): 78%
COCCOc1nc(-c2ccc(Cl)nc2)nc2c1CN(C(=O)c1ncn3ccccc13)CC2 — remaining binding (cell-free assay; competition with immobilised ligand; 0.1 µM): 100%
CCN1CCN(Cc2ccc(C(=O)Nc3ccc(C)c(Oc4ccc5c(c4)CC(=O)N5)c3)cc2C(F)(F)F)CC1 — remaining binding (binding; competition with immobilised ligand; 1 µM): 100%
Cc1cnc(Nc2ccc(C(=O)N3CCC(N4CCCC4)CC3)cc2)nc1-c1cc2ccccc2s1 — remaining binding (binding; competition with immobilised ligand; 1 µM): 42%
CNC(=O)[C@@H]1CC[C@@H](n2c(-c3ccc4cnccc4c3)nc3ccc(C(=O)NCc4cccc(C(N)=O)c4)cc32)C1 — remaining binding (binding; competition with immobilised ligand; 1 µM): 100%
F[C@@H]1CCN(c2nccc(-c3cnn4ncccc34)n2)C1 — remaining binding (binding; 1 µM): 87%
COc1ccc2cc(OCC3(C(=O)O)CN(C(=O)c4ccc(F)cc4)C3)ccc2c1 — remaining binding (cell-free assay; competition with immobilised ligand; 1 µM): 95%
C[C@H]1CCN(c2nccc(-c3cnn4ncccc34)n2)C1 — remaining binding (binding; 1 µM): 75%
COc1cnc(Nc2cccc(S(N)(=O)=O)c2)nc1N1CCN(c2ccccc2)CC1 — remaining binding (binding; competition with immobilised ligand; 1 µM): 95%
